Data on 1 compound can be found in ChEMBL document CHEMBL4340525, “Tumor-Targeted Delivery of 6-Diazo-5-oxo-l-norleucine (DON) Using Substituted Acetylated Lysine Prodrugs” (J Med Chem, 2019).

A short description of data set [1]: Stability in mouse plasma assessed as parent compound remaining at 20 uM measured after 1 hr by LC-MS/MS analysis.
The nature of data set [2]: Cmax in CES1-deficient C57BL/6 mouse plasma implanted with mouse EL4 cells assessed as 6-diazo-5-oxo-L-norleucine level at 3.2 mg/kg, sc administered as single dose by LC-MS/MS analysis. The arrangement: dose 3.2 mg/kg, route subcutaneous. To be noted: in vivo. The class given is ADME, organism-based. The procedure, abridged:
(§1)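 Male and female C57BL/6 CES1-/- mice, 6–8 weeks old, carried flank EL4 tumours from SC injection of 1 × 10^6 cells in PBS. Dosing began at about 400 mm3 mean tumour volume. Each mouse got one SC dose of 3.2 mg/kg (1 mg/kg DON equivalent) in ethanol/Tween 80/saline 5:10:85. Plasma, jejunum and tumour were taken at set times, n = 3 per time point. Prodrug and dabsyl-derivatised DON were measured by LC-MS/MS. Noncompartmental analysis: Cmax and Tmax observed, AUClast by log-linear trapezoidal rule.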

The species named for another data set is Homo sapiens. Description: (§2) Antiproliferative activity against human P493B cells measured after 72 hrs by CellTiter 96 aqueous one solution cell proliferation assay. The class given is functional, cell-based. The procedure, abridged: (§3)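 P493B lymphoma cells seeded at 20 000 cells/well in growth medium. DMSO stocks added as a 1:10 serial dilution, final 0.2% DMSO. Cells grown 72 h with compound, then given CellTiter 96 AQueous reagent for 2 h and read by absorbance at 490 nm. EC50 obtained by nonlinear regression of log-transformed data.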

A short description of data set [3]: as §2. In kind it is functional, cell-based. The procedure, abridged:
as §3

The nature of data set [4]: Ratio of AUC (0 to t) in tumor to plasma of CES1-deficient C57BL/6 mouse implanted with mouse EL4 cells assessed as 6-diazo-5-oxo-L-norleucine level at 3.2 mg/kg, sc administered as single dose by LC-MS/MS analysis. To be noted: tumour. The class given is ADME, organism-based. In a few lines: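 Tissue-to-tissue ratios of DON AUClast came from noncompartmental analysis. EL4-bearing CES1-/- C57BL/6 mice received one SC dose of 3.2 mg/kg (1 mg/kg DON equivalent) in ethanol/Tween 80/saline 5:10:85. Tumour, jejunum and plasma were sampled over time, n = 3 mice per time point. DON was read by LC-MS/MS after dabsyl chloride derivatisation.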

Data set [5] can be described thus: AUC (0 to t) in CES1-deficient C57BL/6 mouse plasma implanted with mouse EL4 cells at 3.2 mg/kg, sc administered as single dose by LC-MS/MS analysis. In kind it is ADME, organism-based. The procedure, abridged: as §1
Data set [6] can be described thus: AUC (0 to t) in CES1-deficient C57BL/6 mouse tumor implanted with mouse EL4 cells at 3.2 mg/kg, sc administered as single dose by LC-MS/MS analysis. As to conditions: in vivo. The class given is ADME, organism-based, Neoplasm. The procedure, abridged:
as §1

The nature of data set [7]: Stability in swine plasma assessed as parent compound remaining at 20 uM measured after 1 hr by LC-MS/MS analysis. As to conditions: Sus scrofa, pig.
Data set [8] can be described thus: Prodrug conversion in human P493B cells suspended in human plasma assessed as deacetylation by measuring (6a) (S)-2-{(S)-2-[(Adamantane-1-carbonyl)-amino]-6-amino-hexanoylamino}-6-diazo-5-oxo-hexanoic acid isopropyl ester formation measured after 1 hr by HRMS analysis. In kind it is ADME, cell-based. In a few lines:
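Metabolite identification: compound was incubated 1 h with 10 million P493B cells suspended in 1 mL human plasma. Cell pellets were collected and metabolites identified by HRMS.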

Data set [9] in a line: Tmax in CES1-deficient C57BL/6 mouse jejunum implanted with mouse EL4 cells at 3.2 mg/kg, sc administered as single dose by LC-MS/MS analysis. In kind it is ADME, organism-based. To be noted: in vivo, BLD = below limit of detection. The procedure, abridged: as §1
Data set [10] can be described thus: Stability in human plasma assessed as parent compound remaining at 20 uM measured after 1 hr by LC-MS/MS analysis.
The nature of data set [11]: Stability in human liver microsomes assessed as parent compound remaining at 1 uM measured after 1 hr by LC-MS/MS analysis. To be noted: read-out: Stability. The class given is ADME, Microsome. The procedure, abridged: (§4)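 Human liver microsomes (0.2 mg/mL protein) or S9 fraction (0.5 mg/mL) were incubated with prodrug at 1 µM final, 37 °C, 1 h with shaking. Reactions were quenched in triplicate with three volumes acetonitrile containing losartan. Parent remaining was taken from analyte/internal-standard peak-area ratio by UHPLC-MS/MS.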

Data set [12] in a line: Ratio of 6-diazo-5-oxo-L-norleucine EC50 to test compound EC50 for human P493B cells. In kind it is functional.
A short description of data set [13]: Cmax in CES1-deficient C57BL/6 mouse tumor implanted with mouse EL4 cells at 3.2 mg/kg, sc administered as single dose by LC-MS/MS analysis. Details: dose 3.2 mg/kg, route subcutaneous. As to conditions: in vivo. In kind it is ADME, organism-based, Neoplasm. In a few lines:
as §1

The nature of data set [14]: Tmax in CES1-deficient C57BL/6 mouse plasma implanted with mouse EL4 cells at 3.2 mg/kg, sc administered as single dose by LC-MS/MS analysis. The class given is ADME, organism-based. In a few lines:
as §1

A short description of data set [15]: Stability in human liver S9 fraction assessed as parent compound remaining at 1 uM measured after 1 hr by LC-MS/MS analysis. To be noted: read-out: Stability. In kind it is ADME, subcellular. The procedure, abridged: as §4
Data set [16] in a line: Stability of the compound in wild-type C57BL/6 mouse plasma measured after 60 mins by UHPLC-MS analysis. To be noted: 1 h. The class given is ADME, cell-free.
A short description of data set [17]: Stability of the compound in wild-type C57BL/6 mouse plasma assessed as de-esterification of carboxyl ester measured after 60 mins by HRMS analysis. As to conditions: 1 h. The class given is ADME, cell-free.
A short description of data set [18]: Prodrug conversion in human P493B cells suspended in human plasma assessed as 6-diazo-5-oxo-L-norleucine formation at 20 uM measured after 1 hr by LC-MS/MS analysis. The class given is ADME, cell-based. The procedure, abridged: (§5)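 Cells were grown in RPMI 1640 with 10% FBS, washed in DPBS and resuspended in human plasma at 10 million cells/mL. After 5 min preincubation at 37 °C, compound was added at 20 µM final for 1 h. The mix was centrifuged at 10 000g and the washed pellet and plasma were quantified separately. DON was read by LC-MS/MS after dabsyl chloride derivatisation, intact prodrug directly. Standard curves were made in naive cells or plasma.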

Data set [19] can be described thus: Prodrug conversion in human plasma suspended with human H69 cells assessed as 6-diazo-5-oxo-L-norleucine formation at 20 uM measured after 1 hr by LC-MS/MS analysis. The class given is ADME, cell-free. In a few lines:
as §5

Data set [20] can be described thus: Tmax in CES1-deficient C57BL/6 mouse tumor implanted with mouse EL4 cells assessed as 6-diazo-5-oxo-L-norleucine level at 3.2 mg/kg, sc administered as single dose by LC-MS/MS analysis. As to conditions: in vivo. The class given is ADME, organism-based, Neoplasm. The procedure, abridged:
as §1

Data set [21] is described as follows: Stability in human plasma suspended with human P493B cells at 20 uM by LC-MS/MS analysis. The class given is ADME. As to conditions: TDE = time-dependent effect. In a few lines:
as §5

The nature of data set [22]: Drug level in mouse EL4 cells implanted in CES1-deficient C57BL/6 mouse assessed as tumor cell to plasma ratio at 3.2 mg/kg, sc administered as single dose measured after 1 hr by LC-MS/MS analysis. The class given is ADME, organism-based.

As usually defined, the EC50 is the midpoint of the concentration-response curve. One may read the AUC(0-t) as the area under the concentration-time curve up to a stated or last time point. Higher therefore signals high exposure. The term Tmax denotes the time at which the peak concentration occurs. Usually Kp stands for the ratio of the level in a tissue or fluid to that in plasma or blood.

Structures are written as SMILES.

For `CC(=O)NCCCC[C@H](NC(=O)C12CC3CC(CC(C3)C1)C2)C(=O)N[C@@H](CCC(=O)C=[N+]=[N-])C(=O)OC(C)C`, the Stability was 0% in data set [1]; 108% in data set [7]; 107% in data set [10]; “Unstable” in data set [16]; “Unstable” in data set [17]; “Tde” in data set [21]. The Cmax in data set [2] is 0.44 µM; in data set [13] it was 0.05 nmol/g. Moreover, in the data set filed under Homo sapiens, the Activity entry was “Dose-dependent effect”. In [3], this compound showed an EC50 of 5 µM. Moreover, the “Ratio AUC” value in data set [4] came to 5. For the same compound, the AUC(0-t) in data set [5] worked out at 400 nM·h. Also, the AUCt in data set [6] came to 0.03 nmol·h/g. Also, the Drug metabolism result in [8] was “Metabolite_Detected”; in data set [18], 8.81 µM; in [19], 0.25 to 0.5 µM. In addition, the Tmax result was “Bld” in data set [9], 15 min in data set [14] and 60 min in data set [20]. Besides, the remaining at 1 h, 1 µM in data set [11] and in [15] was 100% throughout. The “Ratio EC50” value in data set [12] is listed as 2. Further, the Kp at 1 h in [22] was found to be 16.
